Source: PMC3129977 (ACS chemical neuroscience, 2011)

What was measured:
aggregated Aβ42 peptides [1] = biological target: T1, aggregated Aβ42 peptides (Homo sapiens, UniProt P05067); conditions: earlier report; cited from earlier work
[2] = biological target: Aβ plaques in brain sections from an AD patient (Homo sapiens, UniProt P05067); assay: Staining of frozen human brain tissue sections; conditions: 60 μM probe in PBS, 30 min
Procedure, shortened: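 Frozen AD brain sections were dried for 1 h, passed through 100%, 95% and 70% ethanol (5 min each), rinsed in water, and equilibrated 15 min in PBS. Probe was diluted 1:50 from 3 mM PBS stock to 60 μM final and applied for 30 min at room temperature. Sections were PBS-washed, coverslipped and imaged by epifluorescence. Plaque/background intensity was normalized to a reference probe, as mean ± SD, n = 10 measurements per probe.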

aggregated Aβ42 peptides [3] = biological target: T1, aggregated Aβ42 peptides; assay: Fluorescence studies with aggregated Aβ peptides; format: binding
[4] = free probe 4 μM, 5% DMSO in nanopure water, before mixing with aggregated Aβ42
[5] = probe 4 μM after mixing with aggregated Aβ42 (5 μM)

T1 sequence (P05067 672-713 limits assumed): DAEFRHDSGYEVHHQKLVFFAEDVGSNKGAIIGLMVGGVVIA
Chain of Aβ plaques in brain sections from an AD patient (P05067 672-711 limits assumed): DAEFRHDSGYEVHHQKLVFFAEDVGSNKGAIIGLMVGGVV

Q: For `COCCOCCOCCOC(=O)/C(C#N)=C/c1ccc2cc(N3CCCCC3)ccc2c1` [Compound 6], which “Fluorescence change upon binding to Aβ fibrils” value (aggregated Aβ42 peptides [1]) is on record?
A: large increase in fluorescence intensity

Q: And the “Fluorescence contrast between plaques and surrounding tissue” value [2]?
A: weaker observed contrast

Q: And the “Staining of Aβ plaques” value [2]?
A: stained

Q: And the Em. max before (aggregated Aβ42 peptides [3]; [4])?
A: 590 nm

Q: And the Exc. max before (aggregated Aβ42 peptides [3]; [4])?
A: 415 nm

Q: What about the Em. max after (aggregated Aβ42 peptides [3]; [5]) of the same compound?
A: 545 nm

Q: And the Exc. max after (aggregated Aβ42 peptides [3]; [5])?
A: 410 nm

Q: And the “Fold increase in emission intensity upon association with aggregated Aβ42” value (aggregated Aβ42 peptides [3]; probe 4 μM, aggregated Aβ42 5 μM)?
A: 7.7 fold
